Measurements taken from PMC11526549 (Journal of Nanobiotechnology, 2024).
Where two headings read alike, the source gives them in different places. Positions of bridges follow the written chain, without caps; N, C: chain ends. Residues, ends and D or L forms follow the SMILES beside them. *: point of attachment. Fmoc = O=C(OCC1c2ccccc2-c2ccccc21)*

Experiments:
[1] = CMC determination with ANS fluorescent probe; format: physicochemical; settings: in PBS
Procedure, shortened: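 CMC is the crossing point of the 480 nm intensity plotted against log peptide concentration. A parallel run at 80 µM peptide adds LPS or LTA (final 1 µM) to test their effect on assembly.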

[2] = Particle size of self-assembled AMPs; format: physicochemical; settings: 80 µM peptide, SEM/TEM
Procedure, shortened: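 Test compound at 80 µM, alone or with LPS or LTA (final 1 µM), imaged by SEM and TEM to assess assembly morphology and particle size.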

ζ-potential = format: physicochemical; settings: 80 µM in PBS pH 7.4, room temperature
[3] = LPS binding assay with BC probe; parameters: species or system E. coli; settings: BC probe 10 µM, LPS 1 µM, Tris 50 mM pH 7.4; 0.125-64 µM peptide; n=3
[4] = LTA binding assay with BC probe; parameters: species or system S. aureus; settings: BC probe 10 µM, LTA 1 µM, Tris 50 mM pH 7.4; 0.125-64 µM peptide; n=3
E. coli CGMCC 1.90026 [5] = experiment: Time-kill kinetics; format: cell-based, Escherichia coli; settings: 1×, 2× or 4× MIC
Procedure, shortened: (§1)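 Counts on MHA at 0, 0.5, 1, 2, 4, 6, 8, 10 and 24 h, in triplicate. MDK99 and MDK99.99 are the minimum times to 99% and 99.99% kill.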

S. aureus CGMCC 1.90032 [6] = experiment: Time-kill kinetics; format: cell-based, Staphylococcus aureus
Procedure, shortened: as §1

E. coli ATCC 25922 = experiment: Serum stability test; format: in vitro ADME, Escherichia coli; settings: 37°C, 8 h, MIC vs E. coli ATCC 25922
[7] = Proteolytic stability in trypsin, HPLC; format: in vitro ADME; settings: trypsin (1 w/v%)
Procedure, shortened: (§2)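 Test compound (2560 µM) incubated with 1 w/v% trypsin at 37 °C. Aliquots taken at 0.5, 1, 2, 4 and 6 h, diluted to 256 µM in 0.1% TFA/water and quantified by HPLC. Remaining peptide calculated as a time course; n=3.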

trypsin [8] = experiment: Trypsin resistance of LPS-induced nanofibers versus nanoparticles, HPLC; format: in vitro ADME; settings: n=3
Procedure, shortened: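 Peptide (80 µM), LPS (1 µM) and trypsin (10 µM) combined in different orders. In one arm LPS pre-forms nanofibers before trypsin; in another peptide is pre-incubated with trypsin before LPS. A non-specific assembly condition serves as reference. Peptide retention measured by HPLC and expressed as a ratio to that reference; n=3.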

[9] = Metabolic stability in liver tissue homogenate, HPLC; format: in vitro ADME; settings: mouse liver tissue homogenate 50 mg/mL, 8 h, mean of n=3
E. coli CGMCC 1.90026 [10] = experiment: Mutation-proof concentration; format: cell-based, Escherichia coli
S. aureus CGMCC 1.90032 [11] = experiment: Mutation-proof concentration; format: cell-based, Staphylococcus aureus
E. coli CGMCC 1.90026 [12] = experiment: Membrane integrity, PI uptake by flow cytometry; format: cell-based, Escherichia coli; settings: range over 5-80 µM and both E. coli strains (Fig. 7A, Figure S15A)
Procedure, shortened: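 Clinical E. coli CGMCC 1.90026 treated with test compound at 5, 20, 40 or 80 µM. Propidium iodide-positive cells counted by flow cytometry as the membrane penetration rate.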

E. coli = experiment: Cytoplasmic membrane potential, DiSC3; format: cell-based, Escherichia coli; settings: DiSC3-5, 5-80 µM, no dose-dependent effect
Procedure, shortened: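 Clinical isolate E. coli CGMCC 1.90026 exposed to test compound. Cytoplasmic membrane potential change followed with the potentiometric dye DiSC3-5.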

[13] = tested on: E. coli liposomes (polar lipid extracts); experiment: Membrane fluidity assay, Laurdan GP; format: cell-based, Escherichia coli; settings: 5-80 µM, 1 h, concentration-dependent, n=3
S. aureus = experiment: Membrane fluidity assay, Laurdan GP; format: cell-based, Staphylococcus aureus; settings: 5-80 µM, 1 h, n=3
E. coli CGMCC 1.90026 [14] = experiment: Mouse mastitis model; format: in vivo
Procedure, shortened: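 Female ICR mice 10 d post-partum, pups removed 2 h before infection. Under anaesthesia, 0.5 mm trimmed from the fourth nipple pair. Mid-log E. coli CGMCC 1.90026 (PBS-washed, 5×10^3 CFU/mL, 100 µL) given through the nipple duct. 3 h later, test compound (100 or 200 µM) given via the mammary duct. Groups: uninfected, untreated, ceftiofur sodium 200 µM. Mammary TNF-α, IL-1β, IL-6 and IL-2 measured.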

S. aureus CGMCC 1.90032 [15] = experiment: Mouse mastitis model; format: in vivo; settings: compared with NC group
Procedure, shortened: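 Female ICR mice 10 d post-partum, separated from pups 2 h before infection. Under anaesthesia, nipple tip trimmed 0.5 mm. Mid-log S. aureus CGMCC 1.90032 (PBS-washed, 1×10^3 CFU/mL, 100 µL) inoculated via the fourth-pair nipple ducts. Test compound (100 or 200 µM) given intraductally 3 h post-infection. Groups: uninfected, untreated, ceftiofur sodium 200 µM. Mammary and spleen organ indices recorded.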

mouse erythrocytes = experiment: Hemolysis assay; format: cell-based; settings: 128 μM peptide, 8% mouse erythrocytes, 1 h, OD 540 nm; n=5
Procedure, shortened: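 Test compound (1–128 µM final) mixed 1:1 by volume with 8% mouse erythrocytes, 37 °C, 1 h. Spun 1500 rpm, 5 min, and supernatant A540 read. PBS set 0% and 0.1% Triton X-100 set 100%. Hemolysis (%) = (A_peptide−A0)/(A100−A0)×100.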

trypsin [16] = experiment: Proteolytic stability in trypsin, HPLC; format: in vitro ADME; settings: 1 w/v% trypsin, after 4 h, HPLC
Procedure, shortened: as §2

[17] = cited from earlier work
[18] = in comparison to self-assembled nanoparticles CPC-2; cited from earlier work
[19] = cited from earlier work; remark: listed apart in the source

## CC(C)C[C@H](NC(=O)[C@H](CCCCN)NC(=O)OCC1c2ccccc2-c2ccccc21)C(=O)N[C@H](C(=O)N[C@@H](Cc1ccccc1)C(=O)N[C@@H](Cc1ccccc1)C(=O)N[C@@H](CCCCN)C(=O)NCC(=O)N[C@@H](Cc1ccccc1)C(=O)N[C@@H](C)C(=O)N[C@@H](Cc1c[nH]c2ccccc12)C(=O)N[C@@H](CC(N)=O)C(=O)N[C@H](C(=O)N[C@H]1CSSC[C@@H](C(=O)N[C@@H](Cc2c[nH]cn2)C(=O)N[C@@H](CCCNC(=N)N)C(=O)N[C@@H](CCCNC(=N)N)C(=O)N[C@@H](C)C(=O)N[C@@H](CC(N)=O)C(N)=O)NC(=O)[C@H](C(C)C)NC(=O)[C@H](CCCNC(=N)N)NC(=O)[C@H](C(C)C)NC(=O)CNC(=O)[C@H](CC(N)=O)NC(=O)[C@H](CCCNC(=N)N)NC(=O)[C@H](Cc2ccc(O)cc2)NC(=O)[C@H](C(C)C)NC1=O)C(C)C)C(C)C [FKN] (Fmoc-KLVFFKGFAWNVCVYRNGVRVCHRRAN-NH2; disulfide 13-22)
[1]; ANS 25.6 µM, 1 h, fluorescence at 480 nm vs log concentration
  critical micelle concentration (CMC): 7.94 µM
[2]
  particle sizes of nanoparticles: 69.78±11.56 nm
ζ-potential
  zeta-potential: 24 mV
[3]
  affinity to LPS of E. coli: even greater than that of N6
[4]
  affinity to LTA of S. aureus: even greater than that of N6
E. coli CGMCC 1.90026 [5]
  time to complete eradication: ≤ 4 h
S. aureus CGMCC 1.90032 [6]; various concentrations
  time to complete kill: ≤ 1 h
E. coli ATCC 25922
  MIC after incubation in 25% serum: stable MICs
[7]; peptide retention rate, 1 w/v% trypsin, 6 h, HPLC, mean of n=3
  remaining at 6 h, 2560 µM: 44.2%
Trypsin [8]; 80 µM peptide pre-incubated with LPS 1 µM, then trypsin 10 µM 0.5 h
  protein retention rate of nanofibers: 90.1%
Trypsin [8]; 80 µM peptide without LPS pre-assembly, trypsin 10 µM 0.5 h
  protein retention rate of nanoparticles: 76.63%
[9]
  peptide retention rate in liver tissue: 33.93%

## CC(C)[C@@H]1NC(=O)CNC(=O)[C@H](CC(N)=O)NC(=O)[C@H](CCCNC(=N)N)NC(=O)[C@H](Cc2ccc(O)cc2)NC(=O)[C@H](C(C)C)NC(=O)[C@@H](NC(=O)[C@@H](NC(=O)[C@H](CC(N)=O)NC(=O)[C@H](Cc2c[nH]c3ccccc23)NC(=O)[C@H](C)NC(=O)[C@H](Cc2ccccc2)NC(=O)CN)C(C)C)CSSC[C@@H](C(=O)N[C@@H](Cc2c[nH]cn2)C(=O)N[C@@H](CCCNC(=N)N)C(=O)N[C@@H](CCCNC(=N)N)C(=O)N[C@@H](C)C(=O)N[C@@H](CC(N)=O)C(N)=O)NC(=O)[C@H](C(C)C)NC(=O)[C@H](CCCNC(=N)N)NC1=O [N6] (H-GFAWNVCVYRNGVRVCHRRAN-NH2; disulfide 7-16)
[1]; fluorescence in direct correlation with concentration
  self-assembly by ANS fluorescence: incapable of self-assembling
E. coli CGMCC 1.90026 [5]
  time to complete eradication: ≤ 4 h
S. aureus CGMCC 1.90032 [6]; minimum time for 99% sterilization
  MDK99: 1.45 h
S. aureus CGMCC 1.90032 [6]; minimum time for 99.99% sterilization
  MDK99.99: 1.99 h
E. coli CGMCC 1.90026 [10]
  SI (MPCs/MIC): 6.4
S. aureus CGMCC 1.90032 [11]
  SI (MPCs/MIC): 6.4
E. coli CGMCC 1.90026 [12]
  membrane penetration rates toward E. coli: 2.34 -80.7%
E. coli
  plasma membrane depolarization: underwent depolarization
[13]
  Laurdan GP (membrane fluidity): significant increase in Laurdan GP
S. aureus
  Laurdan GP (membrane fluidity): also increased
E. coli CGMCC 1.90026 [14]
  histopathology of mammary gland (HE): significant improvement in inflammatory symptoms
E. coli CGMCC 1.90026 [14]; 100 or 200 µM, ELISA, n=4
  levels of inflammatory factors (TNF-α, IL-1ß, IL-6 and IL-2) in mammary tissue: significantly reduced
S. aureus CGMCC 1.90032 [15]
  indices of the mammary gland and spleen: significantly decreased

## CC(C)[C@@H]1NC(=O)CNC(=O)[C@H](CC(N)=O)NC(=O)[C@H](CCCNC(=N)N)NC(=O)[C@H](Cc2ccc(O)cc2)NC(=O)[C@H](C(C)C)NC(=O)[C@@H](NC(=O)[C@@H](NC(=O)[C@H](CC(N)=O)NC(=O)[C@H](Cc2c[nH]c3ccccc23)NC(=O)[C@H](C)NC(=O)[C@H](Cc2ccccc2)NC(=O)CN)C(C)C)CSSC[C@@H](C(=O)N[C@@H](Cc2cnc[nH]2)C(=O)N[C@@H](CCCNC(=N)N)C(=O)N[C@@H](CCCNC(=N)N)C(=O)N[C@@H](C)C(=O)N[C@@H](CC(N)=O)C(N)=O)NC(=O)[C@H](C(C)C)NC(=O)[C@H](CCCNC(=N)N)NC1=O [N6] (H-GFAWNVCVYRNGVRVCHRRAN-NH2; disulfide 7-16)
Mouse erythrocytes
  hemolysis rate: no hemolysis
E. coli ATCC 25922
  MIC after incubation in 25% serum: twofold
[7]
  metabolised at 0.5 h, 2560 µM: > 50%
Trypsin [16]
  degradation in trypsin: completely degraded
[9]
  peptide retention rate in liver tissue: less than 9.76%

## BP-KFFVLK-RLKLILKSK [BET]
[17]; LPS induction
  time to complete transformation from nanoparticles to nanofibers: 72 h

## BP-KLVFF -RLYLRIGRR [HDMP]
[17]; LTA induction
  time to complete transformation from nanoparticles to nanofibers: 48 h

## Chitosan-GPLGVRGC-PEG2000- CGGG(KLAKLAK)2 [CPC-1]
[18]
  prolongation of the half-life at the site of infection: fourfold

## FLGALFRALSRLL [PTP-7]
[19]; before self-assembly
  stability in serum: 2 h
[19]; by self-assembly technology
  stability in serum: more than 5 h
